# Screening data as filed in PubChem.
# A selection: hits, their analogues and other compounds. The true share with any hit is near 2.4%.
# TPT1 inh = Candida albicans TPT1 enzyme inhibitors, primary screen, biochemical, fluorescence polarization. recombinant caTPT1, FP RNA substrate dephosphorylation. inhibition, % at 5 µM. tRNA 2'-phosphotransferase TPT1 (Candida albicans SC5314). 300,000 compounds, 0.81% hits. AID 1962, 2009;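 active means inhibition above the mean of all tested compounds plus 3 SD, set per screening campaign, cut at about 24% in these data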;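 further: plate controls were DMSO alone for no effect and ferristatin control at 100 nM for full effect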
# HNF4A DNA FP = change in binding of human HNF4A to DNA, primary screen, biochemical, fluorescence polarization, FITC-DNA | 1 h | 360,000 compounds, 0.3% hits | activity change, % at 10 µM; in the data active means activity change above about 30%, passing the limit was not always enough
# Target sequence (P41235 whole entry, looked up): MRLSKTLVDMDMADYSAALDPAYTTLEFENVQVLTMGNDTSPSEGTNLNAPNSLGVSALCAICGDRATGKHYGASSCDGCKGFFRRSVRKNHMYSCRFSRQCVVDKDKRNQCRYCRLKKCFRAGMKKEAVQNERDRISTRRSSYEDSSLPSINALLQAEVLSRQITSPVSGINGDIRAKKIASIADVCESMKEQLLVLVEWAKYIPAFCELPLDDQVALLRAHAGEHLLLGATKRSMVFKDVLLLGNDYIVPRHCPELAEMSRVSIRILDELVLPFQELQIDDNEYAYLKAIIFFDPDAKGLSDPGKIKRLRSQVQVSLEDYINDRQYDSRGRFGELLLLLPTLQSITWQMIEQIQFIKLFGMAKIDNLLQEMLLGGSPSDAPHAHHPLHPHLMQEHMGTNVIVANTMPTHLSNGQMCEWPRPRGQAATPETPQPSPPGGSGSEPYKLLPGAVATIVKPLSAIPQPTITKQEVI
# Neddyl block = inhibitors of cullin neddylation, primary screen, biochemical, TR-FRET, uHTS, NAE and Ubc12 | inhibition, % at 25 µM | 360,000 compounds, 0.58% hits | AID 651699, 2012 | NEDD8-conjugating enzyme Ubc12 (Homo sapiens) + NEDD8-activating enzyme E1 regulatory …; in the data active means inhibition above about 36%
# Rpn11 inh = Rpn11 (PSMD14) deubiquitinase inhibitors, primary screen, biochemical, fluorescence polarization, uHTS. 26S proteasome non-ATPase regulatory subunit 14 (Homo sapiens), O00487. human 26S proteasome, Ub4-pepOG fluorescence polarization; 20S core pre-blocked with epoxomicin. inhibition, % at 20 µM. 360,000 compounds, 0.59% hits;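 active means inhibition at 20 µM, scaled to each plate's controls, above about 33%, limit read from the data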
# CSN inh = inhibitors of CSN-mediated cullin deneddylation, primary screen, biochemical, fluorescence polarization, uHTS; COP9 signalosome complex subunit 5 (Homo sapiens), Q92905; Purified CSN, SCF-Nedd8-OG deneddylation; inhibition, % at 12.5 µM; 360,000 compounds, 0.38% hits; AID 651999, 2013;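 active means pattern-corrected inhibition above about 35%, with an unprinted fluorescence ratio check between 0.5 and 1.5, limit read from the data, passing the limit was not always enough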;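 further: 0% = enzyme with substrate and 100% = substrate without enzyme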
#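 Schedule: reaction 90 min, room temperature / Assay system: HEK293T-derived human Csn5 enzyme / Input: Csn5 at 0.24 nM final / Measure: inhibition of Csn5 cleavage, % / Control set: substrate-only high control, full reaction low control / Technique: fluorescence polarization of the substrate / Buffer or medium: Tris/NaCl/DTT buffer, pH 7.5 / Reagent: SCFSkp2-Nedd8OG substrate at 10 nM final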
# Rin1 Abl inh = inhibitors of Rin1-Abl protein binding, primary screen, biochemical, TR-FRET. Tyrosine-protein kinase ABL1 (Homo sapiens) + Ras and Rab interactor 1 (Homo sapiens), …. AID 588664, 2011. 360,000 compounds, 0.4% hits. inhibition, % at 7.35 µM; in the data active means inhibition above about 5%, passing the limit was not always enough
# Rpn11 inh conf = Rpn11 (PSMD14) deubiquitinase inhibitors, confirmation, biochemical, fluorescence polarization, single concentration; shares compounds with Rpn11 inh; purified human 26S proteasome, Ub4-pepOG fluorescence polarization; proteasome pretreated with epoxomicin; inhibition, % at 20 µM; 1,900 compounds, 29% hits; AID 602318, 2012
# MMP-2 inh = MMP-2 enzyme inhibition, confirmation, counter-screen for RPN11 inhibitor project, biochemical, fluorescence, single concentration; shares compounds with Rpn11 inh; recombinant MMP-2, FRET peptide cleavage fluorescence; inhibition, % at 20 µM; 1,900 compounds, 4% hits; AID 602330, 2012;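 further: human MMP-2 activated beforehand with APMA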
# Thrombin FP = bovine thrombin protease inhibition, confirmation, counter-screen for Rpn11 inhibitor project, biochemical, fluorescence polarization, single concentration; shares compounds with Rpn11 inh; bovine thrombin cleavage of Ub4-pepOG; inhibition, % at 20 µM; 1,900 compounds, 13% hits;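 active means mean inhibition at least 40% at 20 µM, or signal 3 deviations below plate average, so some actives read negative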;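 further: plate controls were thrombin with DMSO for no effect and buffer wells lacking thrombin for full effect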
# * hit, by the source's call; x = no result shown; + = active, no number. Unless noted, no stated cut-off is given here; in the data, active means inhibition above about 40%; inactive means the rest.
SMILES,TPT1 inh,HNF4A DNA FP,Neddyl block,Rpn11 inh,CSN inh,Rin1 Abl inh,Rpn11 inh conf,MMP-2 inh,Thrombin FP
CCCc1nc2c3ccccc3ccn2c1Cc1ccc(C)cc1,x,8,0,43*,11,1,35,25,19
O=C(Nc1cc(S(=O)(=O)N2CCCC2)ccc1OCC(F)(F)F)c1ccncc1,x,0,4,-1,-2,3,x,x,x
CCCc1noc(-c2ccc(-c3ccccc3)cc2)n1,-7,-35,6,196*,2,3,-1,-9,-11
CS(=O)(=O)Nc1ccc2c(c1)[C@@H]1C[C@@H](CC(=O)NCc3cccnc3)O[C@H](CO)[C@@H]1O2,x,-2,2,3,2,-1,x,x,x
CCOc1cccc(/C=C(\C#N)C(=O)NC2CC2)c1,-3,-5,10,-2,-1,1,x,x,x
Cc1ccc2nc(C)cc(Nc3ccc([N+](=O)[O-])cc3)c2c1,3,5,-15,45*,4,-5,34,-10,-5
CC(=C\c1ccco1)/C=C1/SC(=S)N(CC(=O)O)C1=O,14,13,-3,31,14,-3,x,x,x
NCCCC[C@H]1CN=C(N)N1CC1CCCCC1,0,-29,5,34*,2,2,-12,-3,47*
COC(=O)CN1C(=O)COc2ccc(S(=O)(=O)N3CCCCCC3)cc21,1,4,0,-4,2,0,x,x,x
Cc1ccc(/C=C2/SC(=O)N(CC(=O)N3CCOCC3)C2=O)s1,10,26,-38,x,13,-3,x,x,x
C=CCn1c(O)c(C=Nc2ccc(Cc3ccncc3)cc2)c(=O)[nH]c1=S,9,2,-52,48*,2,-4,11,-3,-8
COc1ccc(CCN2CC(C(=O)NCCc3ncccc3C)CCC2=O)cc1 (stereo not drawn),x,1,2,2,0,-1,x,x,x
CCOc1cc(/C=N/NC(=O)C(=O)NC)cc(Br)c1O,-1,-3,-13,-3,-6,-1,x,x,x
CN(C)CCCN1C(=O)c2cccc3cccc(c23)C1=O,-4,-3,20,4,4,-7,x,x,x
COCc1cc(C)nc(Nc2ccccc2C)c1C#N,0,3,10,7,5,0,x,x,x
CCOCCCNC(=O)/C(C#N)=C/c1ccc([N+](=O)[O-])o1,0,0,7,37*,6,2,18,-31,18
O=C(CCCN1C(=O)/C(=C\c2cccs2)SC1=S)Nc1ccccn1,2,1,-33,34*,6,1,5,-35,-8
O=C(N=Nc1c(O)[nH]c2ccc([N+](=O)[O-])cc12)c1cc(-c2ccccc2Cl)nc2ccccc12,3,0,0,37*,3,-2,-22,-10,-32
O=c1c2ccccc2nc2ccccn12,-3,1,x,-12,-1,-5,x,x,x
O=C(CN1C(=O)C2C3C=CC(C3)C2C1=O)Nc1nc(SCc2ccc(Cl)cc2)n[nH]1 (stereo not drawn),0,5,-2,112*,2,-5,1,29,4
CC(C)[C@@H](C(=O)N1CCCC1)N1C(=O)N2CCc3c([nH]c4ccccc34)[C@@]2(C)C1=O,1,1,1,-12,1,-1,x,x,x
O=C(CSc1nc2nc(-c3cccs3)cc(C(F)(F)F)c2c(=O)[nH]1)Nc1ccc(F)c(F)c1,9,-12,-32,40*,14,-1,57*,-8,0
Cc1ccc(SCC(=O)NC(=O)c2ccccc2Br)c(C)c1,x,1,-5,-1,2,2,x,x,x
COc1cc(/C=N/NC(=O)c2ccc(O)cc2)ccc1OCC(=O)Nc1cccc([N+](=O)[O-])c1,1,6,-2,116*,16,1,9,-18,-3
COc1cc(-c2nc3ccccc3c(=O)n2N)cc(OC)c1OC,0,1,10,7,-2,-2,x,x,x
SMILES,TPT1 inh,HNF4A DNA FP,Neddyl block,Rpn11 inh,CSN inh,Rin1 Abl inh,Rpn11 inh conf,MMP-2 inh,Thrombin FP
Cc1nc2ccccc2c2oc(C(=O)N3CCC(N4CCCCC4)CC3)cc12,7,16,9,58*,16,-1,18,-36,2
CCCCCCCCN1[C@@H](CC(=O)OC)c2cc(F)ccc2S1(=O)=O,-1,3,4,56*,1,1,10,-9,5
COc1ccc2[nH]c(=O)c(CN(Cc3nnnn3Cc3ccco3)C3CCCCC3)cc2c1,10,7,23,13,15,6,x,x,x
COC(=O)c1ccc2nc(-c3cccc(Cl)c3)c(Cc3ccccc3OC)n2c1,x,10,28,31,6,2,x,x,x
CN(C(=O)COc1ccc2c(-c3ccccc3)cc(=O)oc2c1)C1CCS(=O)(=O)C1 (stereo not drawn),-4,17,-26,58*,0,3,6,-1,7
COc1ccccc1NC(=O)CCC(=O)c1ccc(-c2ccccc2)cc1,8,34,-28,59*,5,-3,6,4,-1
Brc1ccc(C2=Nn3c(nnc3-c3cccnc3)SC2)s1,-2,-1,-127,67*,94*,-11,1,-36,-9
COc1cccc(-c2cc(C(=O)Nc3cc(C)on3)no2)c1,0,-5,-13,59*,8,-3,31,32,-7
O=S1(=O)CC(N2CCCC2)CN1Cc1cn(Cc2cccc(C(F)(F)F)c2)nn1 (stereo not drawn),x,-2,1,x,1,x,x,x,x
CCc1ccc(S(=O)(=O)Nc2cccc(-c3ccc4nnc(C)n4n3)c2)s1,0,4,5,4,-9,1,x,x,x
